Experimental data taken from ChEMBL document CHEMBL1140339, “Spiro and dispiro-1,2,4-trioxolanes as antimalarial peroxides: charting a workable structure-activity relationship using simple prototypes” (J Med Chem, 2005).
Values after ≈ are worked out from the molar mass of the structure shown.

Experiments:
Plasmodium falciparum [1] = assay: In vitro inhibition of chloroquine-resistant Plasmodium falciparum K1; assay type: functional, organism-based
Mus musculus [2] = assay: Antimalarial activity (10 mg/kg, peroral) given 1 day post infection of mice (Mus musculus) with Plasmodium berghei is its ability to reduce parasitaemia on day 3 post infection; assay type: functional
How it was run: (§1)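 P. berghei-infected MORO mice, groups of three, treated 1 day postinfection with a single dose (100 or 10 mg/kg, po or sc) dissolved or suspended in 3% ethanol/7% Tween-80. Activity is percent reduction in parasitemia on day 3 postinfection versus untreated controls. Survival time is compared with an untreated control group. Individual measurements generally differed by less than 10%.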

Plasmodium falciparum [3] = assay: In vitro inhibition of chloroquine-sensitive Plasmodium falciparum NF54; assay type: functional, organism-based
Mus musculus [4] = assay: Survival of mice to 30-day postinfection with Plasmodium berghei upon 10 mg/kg upon subcutaneous dose was determined; assay type: functional; how it was run: as §1
Mus musculus [5] = assay: Survival of mice to 30-day postinfection with Plasmodium berghei upon 10 mg/kg peroral dose was determined; assay type: functional; details: route oral; how it was run: as §1
Mus musculus [6] = assay: Antimalarial activity (10 mg/kg, subcutaneously) given 1 day post infection of mice (Mus musculus) with Plasmodium berghei is its ability to reduce parasitemia on day 3 post infection; assay type: functional; how it was run: as §1
Mus musculus [7] = assay: Survival of mice to 30-day postinfection with Plasmodium berghei upon 100 mg/kg peroral dose was determined; assay type: functional; details: route oral; how it was run: as §1
Mus musculus [8] = assay: Survival of mice to 30-day postinfection with Plasmodium berghei upon 100 mg/kg upon subcutaneous dose was determined; assay type: functional; how it was run: as §1
Mus musculus [9] = assay: Antimalarial activity (100 mg/kg, subcutaneously) given 1 day post infection of mice (Mus musculus) with Plasmodium berghei is its ability to reduce parasitemia on day 3 post infection; assay type: functional; how it was run: as §1
Mus musculus [10] = assay: Antimalarial activity (100 mg/kg, peroral) given 1 day post infection of mice (Mus musculus) with Plasmodium berghei is its ability to reduce parasitaemia on day 3 post infection; assay type: functional; how it was run: as §1
Plasmodium falciparum [11] = assay: Anti-parasitic effect against Plasmodium berghei in mice (Mus musculus) after 4 days at 100 mg/kg/day (T/A Tween 80) peroral dose in Peters suppressive assay; assay type: functional, organism-based; design: route oral
[12] = Plasma clearance after intravenous administration of 30 mg/kg; assay type: ADME, organism-based, Mus musculus; design: dose 30 mg/kg, route intravenous
How it was run: (§2)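 Conscious, free-moving rats (n = 3 per group) were jugular- and carotid-cannulated the day before dosing under isoflurane, then fasted overnight. The iv dose was a 5 min jugular infusion in aqueous 0.1 M Captisol (10, 20 or 30 mg/kg). The oral dose was given by gavage as a suspension in 0.5% CMC/0.4% polysorbate 80/0.5% benzyl alcohol/0.9% NaCl (30, 50 or 80 mg/kg). Carotid blood was sampled over 7 h and plasma was obtained by centrifugation.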

Plasmodium falciparum [13] = assay: Antiparasitic effect against Plasmodium berghei infected mice (Mus musculus) after 100 mg/kg peroral (SSV) dose after 3 days; assay type: functional; details: route oral
[14] = Bioavailability obtained after oral administration of 80 mg/kg; assay type: ADME, organism-based, Mus musculus; details: in vivo; how it was run: as §2
Plasmodium falciparum [15] = assay: Antiparasitic effect against Plasmodium berghei infected mice (Mus musculus) after 100 mg/kg peroral (T/A Tween-80) dose after 3 days; assay type: functional, organism-based; design: dose 100 mg/kg, route oral; how it was run: as §1
[16] = Plasma half life period after intravenous administration ( 30 mg/kg ); assay type: ADME, organism-based, Mus musculus; design: dose 30 mg/kg, route intravenous; how it was run: as §2
[17] = Volume distribution after intravenous administration of 30 mg/kg; assay type: ADME, organism-based, Mus musculus; design: dose 30 mg/kg, route intravenous; details: in vivo; how it was run: as §2
[18] = Plasma clearance after intravenous administration of 10 mg/kg; details: rat
[19] = Oral bioavailability (dose 50 mg/kg); details: rat, in vivo
Mus musculus [20] = assay: Effective dose required to reduce the parasitemia in mice when compound administered with Tween-80 after 3 day postinfection; assay type: functional
[21] = Volume distribution after intravenous administration of 10 mg/kg; details: rat, in vivo
[22] = Plasma half life period after intravenous administration ( 10 mg/kg ); details: rat
Mus musculus [23] = species: Mus musculus; assay: Effective dose required to reduce the parasitemia in mice by suppressive test after 4 day postinfection; assay type: functional
How it was run: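 Peters 4-day suppressive test in P. berghei-infected mice with multiple daily oral doses. ED50/ED90 are given in (mg/kg)/day.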

Mus musculus [24] = assay: Survival of mice to 30-day postinfection with Plasmodium berghei upon 10 mg/kg upon peroral dose was determined; assay type: functional; details: route oral; how it was run: as §1
[25] = Plasma half life period after intravenous administration ( 20 mg/kg); details: rat, in vivo
Mus musculus [26] = assay: Effective dose required to reduce the parasitemia in mice when compound administered with SSV after 3 day postinfection; assay type: functional
[27] = Volume distribution after intravenous administration of 20 mg/kg; details: rat, in vivo

SMILES	IC50 (Plasmodium falciparum [1]) [µg/mL]	Reduction (Mus musculus [2]) [%]	IC50 (Plasmodium falciparum [3]) [µg/mL]	Survival (Mus musculus [4]) [days]	Survival (Mus musculus [5]) [days]	Reduction (Mus musculus [6]) [%]	Survival (Mus musculus [8]) [days]	Reduction (Mus musculus [9]) [%]	Reduction (Mus musculus [10]) [%]	further results
CC1(C)CC(C)(C)CC2(C1)OOC1(O2)C2CC3CC(C2)CC1C3 (stereo unspecified)	0.0031 (≈ 0.00967 µM)	88	0.005 (≈ 0.0156 µM)	97	7	99.9				
C1C2CC3CC1CC(C2)C31OOC2(O1)C1CC3CC(C1)CC2C3 (stereo unspecified)	0.95 (≈ 3 µM)		0.779 (≈ 2.46 µM)				5.3	0	0	Survival (Mus musculus [7]): 5.3 days
C1CCC2(CC1)OOC1(CCCCC1)O2	0.1 (≈ 0.471 µM)		0.504 (≈ 2.37 µM)				5.3	0	0	Survival (Mus musculus [7]): 5.3 days
CC1(C)COC2(CCC3(CC2)OOC2(CC(C)(C)CC(C)(C)C2)O3)OC1		0		5.7	5.7	0				
CC1(C)COC2(CCC3(CC2)OOC2(O3)C3CC4CC(C3)CC2C4)OC1 (stereo unspecified)				18	11.4	>99.99				EC50 (Plasmodium falciparum [11]): 1.8 (mg/kg)/day; clearance [12]: 83 mL/min/kg; EC90 (Plasmodium falciparum [13]): 6.2 (mg/kg)/day; bioavailability [14]: 0.73%; EC50 (Plasmodium falciparum [15]): 1.5 (mg/kg)/day; half-life [16]: 2.58 h; Vd [17]: 18 L/kg
c1ccc(CC2(Cc3ccccc3)OOC3(O2)C2CC4CC(C2)CC3C4)cc1 (stereo unspecified)	0.0031 (≈ 0.00823 µM)	88	0.003 (≈ 0.00797 µM)	8	6.7	99.7				
CCOC(=O)N1CCC2(CC1)OOC1(O2)C2CC3CC(C2)CC1C3 (stereo unspecified)	0.00029 (≈ 0.000859 µM)	99.5	0.00057 (≈ 0.00169 µM)	8.9	7.7	99.9				clearance [18]: 47 mL/min/kg; bioavailability [19]: 1.5%; ED90 (Mus musculus [20]): 5.5 (mg/kg)/day; Vd [21]: 23 L/kg; half-life [22]: 5.73 h; ED90 (Mus musculus [23]): 2 (mg/kg)/day
O=C1CCC2(CC1)OOC1(CCCCC1)O2	0.015 (≈ 0.0663 µM)		0.039 (≈ 0.172 µM)				5	0	0	Survival (Mus musculus [7]): 5 days
C1CCC2(CC1)COC1(O2)C2CC3CC(C2)CC1C3 (stereo unspecified)	> 1		> 1				5.6	0	0	Survival (Mus musculus [7]): 5.6 days
CC(C)C1CCC2(CC1)OOC1(O2)C2CC3CC(C2)CC1C3 (stereo unspecified)	0.0014 (≈ 0.00457 µM)	99	0.002 (≈ 0.00653 µM)	9	7.3	9.89				
Fc1ccc(C2(c3ccc(F)cc3)OOC3(CCC(c4ccccc4)CC3)O2)cc1 (stereo unspecified)		0		5.7	5.3	0				
O=C1CCC2(CC1)OOC1(O2)C2CC3CC(C2)CC1C3 (stereo unspecified)	0.00048 (≈ 0.00172 µM)	94	0.00073 (≈ 0.00262 µM)	8.6		99.7	30	>99.99	>99.99	Survival (Mus musculus [24]): 7.1 days; ED50 (Mus musculus [20]): 3.5 (mg/kg)/day; ED90 (Mus musculus [20]): 7 (mg/kg)/day; Survival (Mus musculus [7]): 10.7 days; T1/2 [25]: 1.95 h; ED50 (Mus musculus [26]): 8.7 (mg/kg)/day; ED90 (Mus musculus [26]): 12 (mg/kg)/day; Vd [27]: 12 L/kg; ED50 (Mus musculus [23]): 1.5 (mg/kg)/day; ED90 (Mus musculus [23]): 6.1 (mg/kg)/day
CC1(C)COC2(CCC3(CC2)OOC2(O3)C3CCCC2CCC3)OC1 (stereo unspecified)	0.041 (≈ 0.116 µM)	1	0.049 (≈ 0.139 µM)	5.3	5	6				
C1CC2(CCO1)OOC1(O2)C2CC3CC(C2)CC1C3 (stereo unspecified)		35			6	99.6	7.7			
CCCC1CCC2(CC1)OOC1(O2)C2CC3CC(C2)CC1C3 (stereo unspecified)	0.0011 (≈ 0.00359 µM)		0.0021 (≈ 0.00685 µM)	16.5	8.4					
C1CCCCCC2(CCCCC1)OOC1(O2)C2CC3CC(C2)CC1C3 (stereo unspecified)					7.4	90	7			
O=S1(=O)CCC2(CC1)OOC1(O2)C2CC3CC(C2)CC1C3 (stereo unspecified)		77		7.3	7	97				
CC(C)(C)C1CCC2(CC1)OOC1(O2)C2CC3CC(C2)CC1C3 (stereo unspecified)	0.063 (≈ 0.197 µM)	0	0.084 (≈ 0.262 µM)	5.3	5	0				
OC1CCC2(CC1)OOC1(O2)C2CC3CC(C2)CC1C3 (stereo unspecified)		79		8.7	6.7	91				
c1ccc(C2(c3ccccc3)CCC3(CC2)OOC2(O3)C3CC4CC(C3)CC2C4)cc1 (stereo unspecified)	0.042 (≈ 0.101 µM)	0	0.06 (≈ 0.144 µM)	5.7	5.3	0				
C1CCC2(CC1)OCC1(O2)C2CC3CC(C2)CC1C3 (stereo unspecified)	> 1		> 1				5.6	0	0	Survival (Mus musculus [7]): 5.8 days
CC1(C)CCC2(CC1)OOC1(O2)C2CC3CC(C2)CC1C3 (stereo unspecified)	0.0023 (≈ 0.00787 µM)	80	0.0035 (≈ 0.012 µM)	11.7	6.7					
c1ccc(C2(c3ccccc3)OOC3(O2)C2CC4CC(C2)CC3C4)cc1 (stereo unspecified)	0.0023 (≈ 0.0066 µM)	68	0.0026 (≈ 0.00746 µM)	7	6	92				
CC(C)(C)C1CCC2(CC1)OOC1(CCC(c3ccccc3)CC1)O2 (stereo unspecified)	0.077 (≈ 0.224 µM)		0.062 (≈ 0.18 µM)		0					
c1ccc(C2CCC3(CC2)OOC2(O3)C3CCCC2CCC3)cc1 (stereo unspecified)	> 0.1	0	> 0.1	5	5	0				
C1CCC2(CC1)OOC1(O2)C2CC3CC(C2)CC1C3 (stereo unspecified)		94				>99.99	28	>99.99	>99.99	Survival (Mus musculus [24]): 7.2 days; Survival (Mus musculus [7]): 14.3 days
CO[C@H]1O[C@@H]2O[C@@]3(C)CC[C@H]4[C@H](C)CC[C@@H]([C@H]1C)[C@@]24OO3		98				99.78	14.7	>99.99	99.95	clearance [18]: 114 mL/min/kg; bioavailability [19]: 1.4%; ED50 (Mus musculus [20]): 2 (mg/kg)/day; ED90 (Mus musculus [20]): 4.3 (mg/kg)/day; Survival (Mus musculus [7]): 14.7 days; ED50 (Mus musculus [26]): 2.7 (mg/kg)/day; ED90 (Mus musculus [26]): 6.2 (mg/kg)/day; Vd [21]: 8 L/kg; half-life [22]: 0.867 h; ED50 (Mus musculus [23]): 3.1 (mg/kg)/day
C[C@@H]1CC[C@H]2[C@@H](C)C(=O)O[C@@H]3O[C@@]4(C)CC[C@@H]1[C@]32OO4 [ARTEMISININ]	0.0016 (≈ 0.00567 µM)						14	>99.99	98	
C[C@H]1[C@H](OC(=O)CCC(=O)O)O[C@@H]2O[C@@]3(C)CC[C@H]4[C@H](C)CC[C@@H]1[C@@]24OO3 [ARTESUNATE]		65		6.8	6.8	65				ED50 (Mus musculus [20]): 5 (mg/kg)/day; ED90 (Mus musculus [20]): 13 (mg/kg)/day; ED50 (Mus musculus [26]): 5.9 (mg/kg)/day; ED90 (Mus musculus [26]): 21 (mg/kg)/day; ED50 (Mus musculus [23]): 2.4 (mg/kg)/day; ED90 (Mus musculus [23]): 13 (mg/kg)/day
CCN(CC)CCCC(C)Nc1ccnc2cc(Cl)ccc12 (stereo unspecified) [CHLOROQUINE]										ED50 (Mus musculus [26]): 1.9 (mg/kg)/day; ED90 (Mus musculus [26]): 4.2 (mg/kg)/day
